According to ChEMBL document CHEMBL1147105, “In vitro and in vivo activities of PD 0305970 and PD 0326448, new bacterial gyrase/topoisomerase inhibitors with potent antibacterial activities versus multidrug-resistant gram-positive and fastidious organism groups” (2007):

Tests used:
[1] = tested on: Enterococcus casseliflavus; test: Antibacterial activity against Enterococcus casseliflavus; assay type: functional
Shigella flexneri = test: Antibacterial activity against Shigella flexneri; assay type: functional
Outline: (§1)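 Broth microdilution MIC following CLSI guidelines, in cation-adjusted Mueller-Hinton broth, incubated at 35°C. Recent clinical isolates and reference strains, with identity confirmed by automated and standard microbiological methods. Results reported as MIC range, MIC50 and MIC90.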

Klebsiella aerogenes = test: Antibacterial activity against Enterobacter aerogenes; assay type: functional; outline: as §1
Escherichia coli = test: Antibacterial activity against Escherichia coli; assay type: functional; outline: as §1
[2] = tested on: Peptoniphilus asaccharolyticus; test: Antibacterial activity against Peptostreptococcus asaccharolyticus; assay type: functional
Outline: (§2)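 Anaerobic broth microdilution MIC following CLSI guidelines, in supplemented Brucella broth. Run in an anaerobe chamber under 5% CO2, 5% H2 and 90% N2 at 35°C, and read after 48 h. Reported as MIC range, MIC50 and MIC90.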

Streptococcus pneumoniae [3] = test: Antibacterial activity against penicillin-susceptible Streptococcus pneumoniae; assay type: functional
Outline: (§3)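 Broth microdilution MIC per CLSI guidelines, incubated at 35°C. Cation-adjusted Mueller-Hinton broth for nonfastidious organisms and staphylococci. Streptococci tested in the same broth with 3% lysed horse blood. Anaerobes tested in supplemented Brucella broth inside an anaerobe chamber (5% CO2, 5% H2, 90% N2), read after 48 h. Strains were mainly recent clinical isolates with confirmed identity.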

Actinomyces sp. = test: Antibacterial activity against Actinomyces sp.; assay type: functional
[4] = tested on: Staphylococcus saprophyticus; test: Antibacterial activity against Staphylococcus saprophyticus; assay type: functional; outline: as §1
Streptococcus pyogenes = test: Antibacterial activity against Streptococcus pyogenes; assay type: functional
Outline: (§4)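 Broth microdilution MIC following CLSI guidelines, in cation-adjusted Mueller-Hinton broth with 3% lysed horse blood. Plates incubated at 35°C. Clinical isolates and reference strains, with identity confirmed by standard microbiological methods.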

Klebsiella pneumoniae = test: Antibacterial activity against Klebsiella pneumoniae; assay type: functional; outline: as §1
Enterococcus faecalis [5] = test: Antibacterial activity against VanA-resistant Enterococcus faecalis; assay type: functional; outline: as §3
Alloiococcus otitis = test: Antibacterial activity against Alloiococcus otitidis; assay type: functional
Outline: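 MIC by broth microdilution following CLSI guidelines, in cation-adjusted Mueller-Hinton broth with 3% lysed horse blood. Incubated at 35°C and read after 48 h. Reported as MIC range, MIC50 and MIC90.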

Staphylococcus aureus [6] = test: Antibacterial activity against oxacillin-resistant Staphylococcus aureus; assay type: functional; outline: as §3
Staphylococcus warneri = test: Antibacterial activity against Staphylococcus warneri; assay type: functional; outline: as §1
Staphylococcus aureus [7] = test: Antibacterial activity against oxacillin and levofloxacin-resistant Staphylococcus aureus; assay type: functional; outline: as §3
[8] = tested on: Staphylococcus epidermidis; test: Antibacterial activity against oxacillin-susceptible Staphylococcus epidermidis; assay type: functional
Outline: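 MIC by CLSI broth microdilution for nonfastidious organisms, in cation-adjusted Mueller-Hinton broth incubated at 35°C.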

Corynebacterium jeikeium = test: Antibacterial activity against Corynebacterium jeikeium; assay type: functional
Outline: (§5)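 Broth microdilution MIC following CLSI guidelines, in cation-adjusted Mueller-Hinton broth containing 3% lysed horse blood, incubated at 35°C. Clinical isolates with identity confirmed. Reported as MIC range, MIC50 and MIC90.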

Enterococcus faecium [9] = test: Antibacterial activity against VanB-resistant Enterococcus faecium; assay type: functional; outline: as §3
[10] = tested on: Stenotrophomonas maltophilia; test: Antibacterial activity against Stenotrophomonas maltophilia; assay type: functional; outline: as §1
Enterococcus faecalis [11] = test: Antibacterial activity against Enterococcus faecalis; assay type: functional; outline: as §3
Staphylococcus aureus [12] = test: Antibacterial activity against vancomycin-intermediate Staphylococcus aureus; assay type: functional; outline: as §3
Streptococcus pneumoniae [13] = test: Antibacterial activity against levofloxacin-resistant Streptococcus pneumoniae; assay type: functional; outline: as §3
Citrobacter koseri = test: Antibacterial activity against Citrobacter diversus; assay type: functional; outline: as §1
Proteus vulgaris = test: Antibacterial activity against Proteus vulgaris; assay type: functional; outline: as §1
[14] = tested on: Prevotella melaninogenica; test: Antibacterial activity against Prevotella melaninogenica; assay type: functional; outline: as §2
Fusobacterium nucleatum = test: Antibacterial activity against Fusobacterium nucleatum; assay type: functional; outline: as §2
Moraxella catarrhalis = test: Antibacterial activity against beta-lactamase positive Moraxella catarrhalis; assay type: functional
Clostridioides difficile = test: Antibacterial activity against Clostridium difficile; assay type: functional; outline: as §2
Prevotella sp. = test: Antibacterial activity against Prevotella sp.; assay type: functional; outline: as §2
Bacteroides fragilis = test: Antibacterial activity against Bacteroides fragilis; assay type: functional; outline: as §2
Streptococcus sanguinis = test: Antibacterial activity against Streptococcus sanguis; assay type: functional; outline: as §4
Haemophilus influenzae = test: Antibacterial activity against beta-lactamase negative Haemophilus influenzae; assay type: functional
Outline: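 Broth microdilution MIC following CLSI guidelines, in Haemophilus test medium at 35°C.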

Clostridium perfringens = test: Antibacterial activity against Clostridium perfringens; assay type: functional; outline: as §3
Klebsiella oxytoca = test: Antibacterial activity against Klebsiella oxytoca; assay type: functional; outline: as §1
Burkholderia cepacia = test: Antibacterial activity against Burkholderia cepacia; assay type: functional; outline: as §1
Acinetobacter sp. = test: Antibacterial activity against Acinetobacter sp.; assay type: functional; outline: as §1
Anaerococcus prevotii = test: Antibacterial activity against Peptostreptococcus prevotii; assay type: functional; outline: as §2
Enterococcus faecium [15] = test: Antibacterial activity against VanA-resistant Enterococcus faecium; assay type: functional; outline: as §3
Fusobacterium sp. = test: Antibacterial activity against Fusobacterium sp.; assay type: functional; outline: as §2
Streptococcus pneumoniae [16] = test: Antibacterial activity against penicillin-intermediate resistant Streptococcus pneumoniae; assay type: functional; outline: as §3
Shigella dysenteriae = test: Antibacterial activity against Shigella dysenteriae; assay type: functional
Listeria monocytogenes = test: Antibacterial activity against Listeria monocytogenes; assay type: functional; outline: as §5
Citrobacter freundii = test: Antibacterial activity against Citrobacter freundii; assay type: functional; outline: as §1
Streptococcus pneumoniae [17] = test: Antibacterial activity against penicillin-resistant Streptococcus pneumoniae; assay type: functional; outline: as §3
Enterococcus gallinarum = test: Antibacterial activity against Enterococcus gallinarum; assay type: functional
Streptococcus agalactiae = test: Antibacterial activity against Streptococcus agalactiae; assay type: functional; outline: as §5
Salmonella enteritidis = test: Antibacterial activity against Salmonella enterica serovar Enteritidis; assay type: functional, Salmonella enterica subsp. enterica serovar Enteritidis; outline: as §1
Streptococcus viridans = test: Antibacterial activity against Streptococcus viridans; assay type: functional; outline: as §4
[18] = tested on: Staphylococcus haemolyticus; test: Antibacterial activity against Staphylococcus haemolyticus; assay type: functional; outline: as §5

COc1c(N2CCNC(C)C2)c(F)cc2c(=O)c(C(=O)O)cn(C3CC3)c12 (configuration not stated) [GATIFLOXACIN]
0.125 µg/mL: MIC (Actinomyces sp.) | MIC (Staphylococcus warneri) | MIC [8] | MIC50 (Corynebacterium jeikeium) | MIC50 [18]
0.008 µg/mL: MIC50 (Haemophilus influenzae)
32 µg/mL: MIC90 (Klebsiella aerogenes) | MIC50 (Enterococcus faecium [15])
64 µg/mL: MIC90 (Enterococcus faecium [15])
16 µg/mL: MIC90 (Staphylococcus aureus [7]) | MIC90 (Enterococcus faecalis [11]) | MIC90 (Burkholderia cepacia) | MIC90 (Acinetobacter sp.) | MIC90 (Citrobacter freundii)
8 µg/mL: MIC (Enterococcus faecalis [5]) | MIC90 (Staphylococcus aureus [6]) | MIC50 (Staphylococcus aureus [7]) | MIC90 [10] | MIC50 (Enterococcus faecalis [11]) | MIC (Staphylococcus aureus [12]) | MIC90 (Bacteroides fragilis)
1 µg/mL: MIC90 [1] | MIC50 (Klebsiella aerogenes) | MIC90 (Escherichia coli) | MIC50 [10] | MIC50 (Bacteroides fragilis) | MIC90 (Klebsiella oxytoca) | MIC90 (Listeria monocytogenes) | MIC90 (Streptococcus pneumoniae [17]) | MIC90 (Enterococcus gallinarum)
0.03 µg/mL: MIC50 (Shigella flexneri) | MIC50 (Escherichia coli) | MIC50 (Citrobacter koseri) | MIC50 (Moraxella catarrhalis) | MIC50 (Klebsiella oxytoca) | MIC50 (Acinetobacter sp.) | MIC50 (Shigella dysenteriae) | MIC50 (Salmonella enteritidis)
0.015 µg/mL: MIC (Fusobacterium nucleatum) | MIC90 (Haemophilus influenzae) | MIC (Fusobacterium sp.)
0.06 µg/mL: MIC90 (Shigella flexneri) | MIC [2] | MIC50 (Klebsiella pneumoniae) | MIC50 (Alloiococcus otitis) | MIC90 (Alloiococcus otitis) | MIC90 (Citrobacter koseri) | MIC (Proteus vulgaris) | MIC90 (Moraxella catarrhalis) | MIC (Anaerococcus prevotii) | MIC90 (Shigella dysenteriae) | MIC90 (Salmonella enteritidis)
2 µg/mL: MIC (Enterococcus faecium [9])
0.5 µg/mL: MIC50 [1] | MIC90 (Streptococcus pneumoniae [3]) | MIC90 (Streptococcus pyogenes) | MIC90 (Klebsiella pneumoniae) | MIC90 (Corynebacterium jeikeium) | MIC90 [14] | MIC50 (Clostridioides difficile) | MIC90 (Clostridioides difficile) | MIC90 (Prevotella sp.) | MIC50 (Streptococcus sanguinis) | MIC90 (Streptococcus sanguinis) | MIC50 (Clostridium perfringens) | MIC90 (Clostridium perfringens) | MIC90 (Streptococcus pneumoniae [16]) | MIC50 (Listeria monocytogenes) | MIC50 (Enterococcus gallinarum) | MIC50 (Streptococcus viridans) | MIC90 (Streptococcus viridans)
0.25 µg/mL: MIC50 (Streptococcus pneumoniae [3]) | MIC50 [4] | MIC90 [4] | MIC50 (Streptococcus pyogenes) | MIC50 [14] | MIC50 (Prevotella sp.) | MIC50 (Streptococcus pneumoniae [16]) | MIC50 (Citrobacter freundii) | MIC50 (Streptococcus pneumoniae [17]) | MIC50 (Streptococcus agalactiae) | MIC90 (Streptococcus agalactiae)
4 µg/mL: MIC50 (Staphylococcus aureus [6]) | MIC50 (Streptococcus pneumoniae [13]) | MIC90 (Streptococcus pneumoniae [13]) | MIC50 (Burkholderia cepacia) | MIC90 [18]
